TAAR1 antagonist: human TAAR1 antagonists, primary screen, Fluo-8 calcium fluorescence, CHO RD-HGA16 cells. Trace amine-associated receptor 1 (Homo sapiens), Q96RJ0. antagonist. inhibition, % at 3 µM. 360,000 compounds, 1.5% hits;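 active = inhibition above a per-plate cutoff, the mean inhibition of test compounds on that plate plus 3 SD, cut at about 49% in these data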;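 note: 0% = DMSO plus EC80 beta-PEA response and 100% = DMSO alone without agonist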
Target sequence (Q96RJ0 whole entry, looked up): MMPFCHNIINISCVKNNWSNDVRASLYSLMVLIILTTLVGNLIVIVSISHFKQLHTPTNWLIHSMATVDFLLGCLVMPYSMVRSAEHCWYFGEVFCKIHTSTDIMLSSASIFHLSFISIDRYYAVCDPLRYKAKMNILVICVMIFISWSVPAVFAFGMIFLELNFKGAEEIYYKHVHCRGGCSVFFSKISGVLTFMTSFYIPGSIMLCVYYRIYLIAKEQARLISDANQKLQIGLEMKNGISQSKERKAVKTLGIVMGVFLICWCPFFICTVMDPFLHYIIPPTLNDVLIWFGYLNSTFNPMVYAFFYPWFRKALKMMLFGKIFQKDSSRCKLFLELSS
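Test system – hTAAR1-expressing CHO RD-HGA16 cells, Gα16-coupled · Also added – β-PEA at EC80 concentration, post-compound challenge · Compound – 3 µM, single point · Incubation – dye loading 75 min at 37 °C, then 30 min room temperature · Measured by – Fluo-8 intracellular calcium dye fluorescence, real-time kinetic reads · Benchmarks – vehicle and agonist controls · Replicates – singlicate, one well per test compound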
TAAR1 agonist: human TAAR1 agonists, primary screen, Fluo-8 calcium fluorescence, CHO RD-HGA16 cells; vehicle wells 0%, saturating PEA agonist 100%; activation, % at 3 µM; 360,000 compounds, 0.99% hits;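 active = activation above the mean activation of all test compounds in the run plus 3 SD, cut at about 38% in these data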
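Test system: RD-HGA16 (CHO) cells co-expressing Gα16 and hTAAR1; dosing: one-point dosing at 3 µM (nominal); timing: 17-24 h seeding, 75 min 37 °C dye, 30 min RT; signal: kinetic Fluo-8 calcium fluorescence; read-out basis: % activation relative to PEA EC100 response; controls: DMSO and PEA EC100; replicates: n 1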
CHO parental Ca: ATP-evoked calcium signal inhibitors, parental CHO, primary screen, counter-screen for OX1R antagonist project, cell-based, fluorescence, Fluo-8 calcium dye. parental CHO-K1, ATP-induced calcium, Fluo-8 fluorescence. inhibition, % at 5.6 µM. 330,000 compounds, 0.63% hits. AID 463079, 2010;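 active = inhibition above that plate's mean sample inhibition plus 3 SD, cut at about 26% in these data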;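 note: 0% = ATP-challenged DMSO wells and 100% = DMSO wells without ATP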
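material = parental CHO cells | also added = ATP as calcium-mobilizing challenge | dosing = single point at 5.6 µM | detection = intracellular calcium via Fluo-8 no-wash fluorescent dye | read-out = % inhibition | benchmarks = low control ATP plus DMSO, high control DMSO only | repeats = one well per compound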
OX1R antag-1: OX1R (HCRTR1) antagonists, primary screen, fluorescence, CHO/OX1R cells, Fluo-8 calcium, orexin A; Fluo-8 calcium fluorescence; 330,000 compounds, 0.43% hits; inhibition, % at 5 µM; Orexin/Hypocretin receptor type 1 (Homo sapiens), O43613;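 active = inhibition above its plate's threshold, mean inhibition of all tested compounds on the plate plus 3 SD, cut at about 37% in these data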;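 note: 0% = orexin A challenge wells and 100% = SB-334867-A antagonist wells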
Target sequence (O43613 whole entry, looked up): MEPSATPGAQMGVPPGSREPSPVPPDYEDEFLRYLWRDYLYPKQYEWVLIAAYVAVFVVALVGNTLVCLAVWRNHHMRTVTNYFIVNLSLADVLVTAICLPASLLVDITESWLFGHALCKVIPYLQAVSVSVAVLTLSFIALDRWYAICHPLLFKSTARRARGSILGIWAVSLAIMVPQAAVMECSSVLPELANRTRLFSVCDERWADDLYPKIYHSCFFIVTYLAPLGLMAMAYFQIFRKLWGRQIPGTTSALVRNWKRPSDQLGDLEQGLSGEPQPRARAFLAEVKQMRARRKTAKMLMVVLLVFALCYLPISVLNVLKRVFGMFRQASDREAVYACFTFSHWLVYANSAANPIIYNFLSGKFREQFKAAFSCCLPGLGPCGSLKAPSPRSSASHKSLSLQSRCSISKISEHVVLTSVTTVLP
OX1R antag-2: antagonists of human orexin 1 receptor (OX1R) | Orexin/Hypocretin receptor type 1 (Homo sapiens), O43613 | OX1R-expressing cells, FRET antagonist read-out | inhibition, % at 6.6 µM | 330,000 compounds, 1.8% hits; in the data active = inhibition mostly above about 38%, no sharp cut-off; inactive = mostly below about 40%;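 note: 0% = agonist challenge alone and 100% = reference antagonist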
TAAR1 ag confirm: human TAAR1 agonists, retest of hits, confirmation, Fluo-8 calcium fluorescence, CHO RD-HGA16 cells; shares compounds with TAAR1 agonist; scaled: DMSO 0%, maximal phenethylamine 100%; activation, % at 3 µM; 2,400 compounds, 82% hits; AID 651783, 2012;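 active = activation above a cutoff set at the run's mean compound activation plus 3 SD, cut at about 39% in these data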
Ga16 nonsel ag: nonselective calcium mobilization agonists, CHO-Ga16 cells, counter-screen for hTAAR1 agonist project, cell-based, fluorescence, CHO-Ga16 parental line; Fluo-8 calcium fluorescence; normalized to maximal ATP response, DMSO zero; activation, % at 3 µM; 2,400 compounds, 50% hits; shares compounds with TAAR1 agonist;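 active = activation above the run cutoff, the mean activation over all tested wells plus 3 SD, cut at about 12% in these data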;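 note: 0% = DMSO wells and 100% = maximal ATP response on the peak over basal ratio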
TAAR1 desens: TAAR1 desensitization by agonist hits, confirmation, counter-screen for TAAR1 agonist project, cell-based, fluorescence, tachyphylaxis | shares compounds with TAAR1 agonist | CHO RD-HGA16 hTAAR1, Fluo-8 calcium, beta-PEA response inhibition | inhibition, % at 3 µM | 2,400 compounds, 46% hits | AID 651951, 2012;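 active = inhibition above the run cutoff, the mean inhibition of all test compounds plus 3 SD, cut at about 49% in these data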;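 note: beta-PEA stimulus applied at its EC80; loss of beta-PEA calcium signal after compound pretreatment read as receptor desensitization; 0% = DMSO with beta-PEA at EC80 and 100% = DMSO alone without agonist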
Ga16 antag count: inhibition of ATP-evoked calcium response in CHO-Ga16 cells, counter-screen for TAAR1 agonist project, cell-based, fluorescence. shares compounds with TAAR1 agonist. CHO-Ga16 ATP-induced calcium, Fluo-8 fluorescence. inhibition, % at 3 µM. 2,400 compounds, 39% hits. AID 651952, 2012;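 active = inhibition above the plate's mean compound inhibition plus 3 SD, computed per plate, cut at about 22% in these data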;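 note: 0% = EC80 ATP with DMSO and 100% = DMSO wells without ATP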
* = called active by the depositor. Most compounds without a hit are left out; they make up all but 4% or so of the library.

`Cc1cc(C(=O)OCC(=O)NNC(=O)c2cccs2)ccc1[N+](=O)[O-]` gave TAAR1 antagonist -6.4, TAAR1 agonist 1.9, CHO parental Ca -5.2, OX1R antag-1 1.0 and OX1R antag-2 25.7.
For C/C=C/c1ccc(OCC(O)CNCCc2ccc(OC)cc2)c(OC)c1 (stereo not given) the results were TAAR1 antagonist 11.9, TAAR1 agonist 63.5*, CHO parental Ca -19.2, OX1R antag-1 -42.9, OX1R antag-2 -1.8, TAAR1 ag confirm 95.8*, Ga16 nonsel ag 28.6*, TAAR1 desens 46.0 and Ga16 antag count 11.0.
Screening COc1cccc(-c2c(C(=O)N/N=C/c3ccoc3)nnn2-c2nonc2N)c1 returned TAAR1 antagonist -13.5, TAAR1 agonist 72.3*, CHO parental Ca -2.4, OX1R antag-1 -20.7, OX1R antag-2 20.8, TAAR1 ag confirm 128.6*, Ga16 nonsel ag 76.0*, TAAR1 desens 39.7 and Ga16 antag count 13.9.
Screening COc1ccc(OCCCC(=O)OC(C)C(=O)Nc2ccc(NC(C)=O)cc2)cc1 (stereo not given) returned TAAR1 antagonist -5.9, TAAR1 agonist 0.9, CHO parental Ca 0.2, OX1R antag-1 -12.2 and OX1R antag-2 19.3.
`COC(=O)[C@]12C[C@H](CC(=O)NCc3cccs3)C(=O)N(CCc3ccc(OC)c(OC)c3)C1=C[C@H](C(C)(C)C)O[C@@H]2C` gave TAAR1 antagonist -18.4 and TAAR1 agonist 0.4.
O=C(NCCc1ccccc1)C(=O)NCC1CCCN1S(=O)(=O)c1cccs1 (stereo not given) was read as TAAR1 antagonist 68.7*, TAAR1 agonist 88.7*, CHO parental Ca -3.9, OX1R antag-1 -15.6, OX1R antag-2 31.0, TAAR1 ag confirm 98.0*, Ga16 nonsel ag 9.1, TAAR1 desens 94.6* and Ga16 antag count 26.6*.
CC(=O)N(C)c1ccc(NC(=O)Cc2cccs2)cc1 was read as TAAR1 antagonist -5.0, TAAR1 agonist 1.2, CHO parental Ca -6.1, OX1R antag-1 -6.4 and OX1R antag-2 5.2.
Screening O=C(CSC1=NS(=O)(=O)c2cc(F)ccc2N1)NCCc1ccccc1 returned TAAR1 antagonist 81.3*, TAAR1 agonist 101.5*, CHO parental Ca -0.5, OX1R antag-1 -7.1, OX1R antag-2 15.1, TAAR1 ag confirm 105.0*, Ga16 nonsel ag 0.7, TAAR1 desens 94.4* and Ga16 antag count 6.2.
For COc1ccc(Cn2c(SCc3ccccc3C)nc3cc(OC)c(OC)cc3c2=N)cc1 the results were TAAR1 antagonist 9.4, TAAR1 agonist 51.7*, CHO parental Ca -2.7, OX1R antag-1 -1.4, OX1R antag-2 7.2, TAAR1 ag confirm 71.3*, Ga16 nonsel ag 30.6*, TAAR1 desens 46.7 and Ga16 antag count 33.6*.
For Cc1ccc2nc(-c3ccc(NC(=O)CSc4nccc(=O)[nH]4)cc3)sc2c1 the results were TAAR1 antagonist 0.6, TAAR1 agonist 2.2, CHO parental Ca -1.8, OX1R antag-1 13.0 and OX1R antag-2 12.9.
Screening Clc1ccc2c(N/N=C/c3cccnc3)ccnc2c1 returned TAAR1 antagonist -5.8, TAAR1 agonist 25.2, CHO parental Ca -6.5, OX1R antag-1 -21.8 and OX1R antag-2 34.9.
`O=C(NCN1CCc2ccccc2C1)c1ccccc1` gave TAAR1 antagonist 54.4*, TAAR1 agonist 81.6*, CHO parental Ca -6.1, OX1R antag-1 -0.2, OX1R antag-2 13.7, TAAR1 ag confirm 49.8*, Ga16 nonsel ag 0.8, TAAR1 desens 21.0 and Ga16 antag count 5.1.
`Cc1cc2ncn(CCC(=O)NC(C)(C)C)c2cc1C` gave TAAR1 antagonist -15.6, TAAR1 agonist 10.8, CHO parental Ca -11.6, OX1R antag-1 -16.8 and OX1R antag-2 33.2.
COc1cnc(-c2ccccn2)nc1N(C)c1ccccc1 was read as TAAR1 antagonist -6.5, TAAR1 agonist 0.8, CHO parental Ca -17.3, OX1R antag-1 -27.4 and OX1R antag-2 -20.8.
For Cc1ccc(NC(=O)COC(=O)c2ccc3c(c2)C(=O)N(CCc2ccccc2)C3=O)c(C)c1 the results were TAAR1 antagonist 13.7, TAAR1 agonist 76.8*, CHO parental Ca 2.2, OX1R antag-1 -9.7, OX1R antag-2 8.8, TAAR1 ag confirm 63.7*, Ga16 nonsel ag 3.7, TAAR1 desens 18.2 and Ga16 antag count -2.3.
`CC(C)c1nc2c(c(=O)c3ccccc3n2C)c(=O)n1CCc1ccccc1` gave TAAR1 antagonist 22.8, TAAR1 agonist 76.3*, CHO parental Ca -32.5, OX1R antag-1 -16.7, OX1R antag-2 19.0, TAAR1 ag confirm 42.9*, Ga16 nonsel ag 37.1*, TAAR1 desens 27.6 and Ga16 antag count 19.6.
COC(=O)[C@]12C[C@H](CC(=O)NCC34CC5CC(CC(C5)C3)C4)C(=O)N(Cc3ccccc3)C1=C[C@H](C(C)(C)C)O[C@@H]2C was read as TAAR1 antagonist -38.1 and TAAR1 agonist -0.4.
c1ccc(CSc2nnc(-c3cccs3)n2Cc2ccco2)cc1 was read as TAAR1 antagonist -0.2, TAAR1 agonist 20.0, CHO parental Ca -6.4, OX1R antag-1 -18.2 and OX1R antag-2 28.8.
Fc1ccc(-n2cc(-c3ccccc3)c3c(NN4CCOCC4)ncnc32)cc1 was read as TAAR1 antagonist 18.0, TAAR1 agonist 8.5, CHO parental Ca -19.1, OX1R antag-1 -30.5 and OX1R antag-2 22.8.
`Oc1cccc2ccc(Nc3ccccn3)nc12` gave TAAR1 antagonist 3.2, TAAR1 agonist 47.8*, CHO parental Ca -12.7, OX1R antag-1 -12.7, OX1R antag-2 2.6, TAAR1 ag confirm 57.9*, Ga16 nonsel ag 2.0, TAAR1 desens -4.8 and Ga16 antag count -3.5.
O=C(Nc1ccc(F)c(F)c1)c1ccc(-n2cncn2)c([N+](=O)[O-])c1 was read as TAAR1 antagonist 19.6, TAAR1 agonist 13.1, CHO parental Ca 3.5, OX1R antag-1 -4.1 and OX1R antag-2 6.7.

Compound activity: PubChem BioAssay, The Scripps Research Institute Molecular Screening Center
